# What was measured:
# [1] = tested on: interaction between GFP-SART3 and endogenous coilin; assay: Co-IP of GFP-SART3 with endogenous coilin; format: cell-based, human; details: HEK293T; 3 days; 10uM EPZ015666 or 1uM MS023; IP/western blot
# Summary of the method: (§1)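 HEK293T cells were grown at 37°C in DMEM with 10% FBS and 1% antibiotic-antimycotic, then transfected at 80% confluence using lipofectamine 2000. They were treated with 10uM EPZ015666 (PRMT5) or 1uM MS023 (PRMT1) for 3 days. Lysates were made in mild buffer (10mM Tris pH 7.5, 150mM NaCl, 0.5mM EDTA, 0.5% NP-40, protease inhibitors). Anti-GFP on Protein A/G beads was incubated with lysate 2 h at 4°C, then SDS-PAGE, PVDF, ECL western.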
# [2] = tested on: interaction between GFP-SART3 and endogenous fibrillarin; assay: Co-IP of GFP-SART3 with endogenous fibrillarin; format: cell-based, human; details: HEK293T; 3 days; 10uM EPZ015666 or 1uM MS023; IP/western blot
# Summary of the method: as §1
# GST-SART3(HAT) (N + C) = assay: Biotinylated GAR peptide pull-down of GST-SART3; format: binding; details: 2 μg GST-tagged protein, 1h at 4°C, western blot, repeated three times
# Summary of the method: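 Streptavidin beads loaded with biotinylated GAR peptides (1 h, 4°C, rocking): fibrillarin unmethylated, ADMA or SDMA; coilin unmethylated, or SDMA at Arg 1–3 or 3–5. After 3 washes in mild lysis buffer (10 mM Tris/Cl pH 7.5, 0.5 mM EDTA, 0.5% NP-40), beads took 2 μg GST protein for 1 h at 4°C with rocking. Coilin pull-downs also ran in RIPA. Bound protein was eluted and read by western blot.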
# [3] = tested on: interaction between SART3 and the representative spliceosomal proteins; assay: Co-IP of GFP-SART3 with representative spliceosomal proteins; format: cell-based, human; details: HeLa, 10uM EPZ015666, 3 days, IP/western blot
# Summary of the method: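 HeLa SART3-KO clones were made by lentiCRISPRv2 and blasticidin 10 μg/mL, then single-cell cloned. They were restored by lentiviral GFP-SART3 (WT, Y112A or W377A) with puromycin 2 μg/mL selection. Lysates in mild NP-40 buffer were incubated with anti-GFP on Protein A/G beads, 2 h at 4°C, washed three times and boiled. Partners were detected by SDS-PAGE/PVDF western with HRP secondary and ECL on X-ray film.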
# PRMT1 = assay: GFP-Trap IP-MS of GFP-RMET; format: cell-based, human; details: HEK293T, AdOx-treated, 3 days, label-free MS
# Summary of the method: (§2)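 HEK293T cells were transfected with GFP-RMET; half were treated with 25uM AdOx for 3 days. Cells were lysed in mild NP-40 buffer with protease inhibitors and sonicated, and cleared lysate was captured on GFP-trap agarose 2 h at 4°C. Eluates were gel-separated and the excised bands analysed by nanoLC-MS/MS on an Orbitrap Fusion. Sequest HT searching used 10 ppm MS and 0.6 Da MS/MS tolerance, with 1% protein FDR (2 peptides) and 0.1% peptide FDR. Peptide counts per protein were reported.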
# RIOK1 = assay: GFP-Trap IP-MS of GFP-RMET; format: cell-based, human; details: HEK293T, AdOx-treated, 3 days, label-free MS
# Summary of the method: as §2
# MEP50 = assay: GFP-Trap IP-MS of GFP-RMET; format: cell-based, human; details: HEK293T, AdOx-treated, 3 days, label-free MS
# Summary of the method: as §2
# SMN = assay: GFP-Trap IP-MS of GFP-RMET; format: cell-based, human; details: HEK293T, with vs without AdOx, 3 days, label-free MS
# Summary of the method: (§3)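 HEK293T cells at 80% confluence were transfected with GFP-RMET using lipofectamine 2000. Half the cells got 25uM AdOx for 3 days. Lysis was in mild buffer (10 mM Tris/Cl pH 7.5, 150 mM NaCl, 0.5 mM EDTA, 0.5% NP-40) with protease inhibitors, then sonication and clearing. GFP-trap agarose ran 2 h at 4°C, followed by washing, elution, gel and LC-MS. Peptide counts per protein were taken at 1% protein FDR, 2 peptides minimum, and 0.1% peptide FDR.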
# SND1 = assay: GFP-Trap IP-MS of GFP-RMET; format: cell-based, human; details: HEK293T, with vs without AdOx, 3 days, label-free MS
# Summary of the method: as §3
# PRMT5 = assay: GFP-Trap IP-MS of GFP-RMET; format: cell-based, human; details: HEK293T, AdOx-treated, 3 days, label-free MS
# Summary of the method: as §2
molecule,measurement,setting,value
CC(C)Oc1ccc(-c2c[nH]cc2CN(C)CCN)cc1 [MS023],interaction between GFP-SART3 and endogenous coilin,[1],this reduced interaction was not observed
same,interaction between GFP-SART3 and endogenous fibrillarin,[2],this reduced interaction was not observed
Biotin-AKGRGMRG[Rme2s]G[Rme2s]G[Rme2s]GHP-Amide,binding of coilin GAR peptide to GST-SART3(HAT),"GST-SART3(HAT) (N + C); biotinylated coilin GAR peptides, mild buffer (300 mM NaCl)",strong interaction
GGRGRGGGFRGRGRGGGG-Biotin [unmethylated],pull-down of GST-SART3(HAT) by fibrillarin GAR peptide,"GST-SART3(HAT) (N + C); biotinylated fibrillarin GAR peptides, streptavidin beads, mild buffer (150 mM NaCl)",only the SDMA-modified peptide pulled down GST-SART3(HAT)
O=C(NC[C@H](O)CN1CCc2ccccc2C1)c1cc(NC2COC2)ncn1 [EPZ015666],interaction between GFP-SART3 and endogenous coilin,[1],reduced the interaction
same,interaction between SART3 and representative spliceosomal proteins,[3],inhibits the interaction
same,interaction between GFP-SART3 and endogenous fibrillarin,[2],reduced the interaction
Nc1ncnc2c1ncn2C(C=O)OC(C=O)CO (stereo not shown) [AdOx],enrichment of PRMT1 with RMET,PRMT1,relatively enriched
same,enrichment of RIOK1 with RMET,RIOK1,relatively enriched
same,enrichment of MEP50 with RMET,MEP50,relatively enriched
same,enrichment of SMN as RMET binder,SMN,"selectively enriched as RMET binders, exclusively in cells that were not treated with AdOx"
same,enrichment of SND1 as RMET binder,SND1,"selectively enriched as RMET binders, exclusively in cells that were not treated with AdOx"
same,enrichment of PRMT5 with RMET,PRMT5,relatively enriched

# — article PMC11370311 (Cell reports, 2024)
